Sampled rows, rich in hits. Any-hit rate of the full collection: about 2.3%.
FN deposition inh: fibronectin deposition inhibition; AID 743247; inhibition, % at 12.6 µM; 0.086% of 350,000 active; AH1F fibroblasts, Alexa488-fibronectin deposition fluorescence, overnight;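 active = mean inhibition across replicates of 30% or more, regardless of how many single replicates reach that level; inconclusive = mean under 30% yet at least half of replicates reach 30%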
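Material – AH1F fibroblast monolayer, labelled fibronectin deposition · Reagent – labelled fibronectin 24 nM · Timing – 1 h adhesion, overnight exposure · Measured by – fluorescence at 485 nm excitation, 525 nm emission · Read-out – inhibition of fibronectin deposition signal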
CFTR F508del cor: CFTR F508del correction in bronchial cells; CFBE cells, YFP halide quenching; stimulated with forskolin plus potentiator P3; % fluorescence drop versus neutral controls; activity (quench increase), % at 7.58 µM; 0.36% of 350,000 active;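 active = mean added fluorescence quench of at least 8% versus neutral control, with both replicates also reaching 8%; inconclusive = only one of the mean or replicate conditions met; inactive = mean below 8% and not both replicates reaching 8%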;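 note: cells transiently co-express mutant CFTR-F508del with the halide-sensitive YFP; corrector assay measuring rescue of mutant channel to the surface after 24 h compound exposure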
EWS-Fli block: EWS/Fli transcriptional activity inhibition; A673 NR0B1-luciferase reporter, viability-normalised; inhibition, % at 12.6 µM; 0.67% of 350,000 active; AID 651661;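 active = mean inhibition of at least 50% after viability correction, with every replicate also passing that limit; inconclusive = mean reaches 50% but only one of two replicates passes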;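 note: firefly luciferase signal divided by Alamar Blue viability fluorescence both relative to DMSO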
PAX8 reporter: inhibitors of PAX8 transcriptional activity in RMG-I cells; RMG-I TPO-luciferase reporter, SteadyGlo, 24 h; inhibition, % at 12.6 µM; 1.2% of 360,000 active;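 active = mean replicate inhibition at least 60% with every replicate also reaching 60%; inconclusive = only one of the two criteria is met; inactive = mean below 60% and not all replicates reaching 60%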;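 note: luciferase light reporting Pax8 driven TPO promoter activity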
PGC1a acetyl inh: PGC1a acetylation modulation, inhibitor mode | U2OS PGC1a acetylation, AlphaScreen anti-acetyl-lysine; with virally co-expressed GCN5 acetyltransferase | inhibition, % at 15.6 µM | AID 651687 | 0.17% of 350,000 active;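 active = every replicate shows inhibition of at least 40%; inconclusive = mean inhibition at least 40% but some replicate below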
HIV Env fusion: blocks HIV Env-driven cell-cell fusion. HeLa-JRFL Env/CEM21 cell fusion, luciferase. inhibition, % at 12.3 µM. 1.1% of 360,000 active. AID 651610;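 active = mean replicate inhibition score of at least 50 and every replicate individually at or above 50; inconclusive = only one of the two criteria met; inactive = mean below 50 and not all replicates reaching 50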
Of the large screens only hits and unclear results are named; the others gave an inactive call; ! = not active in a repeat; [ ] = another dose, or the depositor's remark.

C[C@H]1CN([C@@H](C)CO)C(=O)c2cc(NS(=O)(=O)c3cccs3)ccc2O[C@H]1CN(C)C(=O)Nc1cccc2ccccc12	none (no result: PAX8 reporter, HIV Env fusion)
CN(C)CC(=O)Nc1ccc2c(c1)[C@@H]1C[C@@H](CC(=O)NC3CCCC3)O[C@@H](CO)[C@@H]1O2	none
C[C@H](CO)N1C[C@H](C)[C@@H](CN(C)C(=O)Nc2ccc(C(F)(F)F)cc2)Oc2ccc(NC(=O)Nc3ccc(F)cc3)cc2CC1=O	none (no result: FN deposition inh)
CCc1cc2c(nc1CC)CCCN2S(=O)(=O)c1ccc(OC)cc1	EWS-Fli block 72 (no result: PGC1a acetyl inh)
CC(C)(C)OC(=O)NCCCCCNC(=O)c1nc[nH]c1C(=O)NCc1ccc(CNC(=O)OC(C)(C)C)cc1	PAX8 reporter 72 (no result: PGC1a acetyl inh)
CC(=O)C(C(c1ccccc1)c1c[nH]c2ccccc12)[N+](=O)[O-] (stereo not drawn)	EWS-Fli block 51 (no result: CFTR F508del cor)
CC(C)(C)OC(=O)NCCCC[C@H](NC(=O)c1nc[nH]c1C(=O)N[C@@H](CCCCNC(=O)OC(C)(C)C)C(=O)OC(C)(C)C)C(=O)OC(C)(C)C	PAX8 reporter 76
O=C(CN(c1ccc(Br)cc1)S(=O)(=O)c1ccc(Cl)c([N+](=O)[O-])c1)NCCc1ccccc1	none
Cc1csc(SCC(=O)c2c(N)n(CC(C)C)c(=O)n(C)c2=O)n1	HIV Env fusion 89.5 (no result: CFTR F508del cor, EWS-Fli block, PAX8 reporter)
C=C1C(=O)O[C@H]2C1CC[C@@](C)(O)C13C=CC(C)(C21)C1(C3)C(=O)O[C@@H]2C3C(C)=CCC3[C@](C)(O)C[C@H](OC(C)=O)C21 (stereo partly drawn)	PAX8 reporter 87
Cc1ccc(C(=O)NCC(=O)OCC(=O)NC(C)c2ccccc2)s1 (stereo not drawn)	CFTR F508del cor 14.7 (no result: PGC1a acetyl inh)
C=CCn1c(SCC(=O)NCc2ccco2)nc2sc3c(c2c1=O)CCC3	HIV Env fusion 65 (no result: CFTR F508del cor, EWS-Fli block)
COc1ccccc1CNC(=O)C[C@H]1C[C@@H]2c3cc(NS(=O)(=O)c4ccc(F)cc4)ccc3O[C@@H]2[C@@H](CO)O1	HIV Env fusion 55[16.7 µM] (no result: FN deposition inh)
CCN1C(=O)[C@H]2[C@H]3CN=C(SCc4ccc(Cl)cc4)N3[C@@](CC)(C(=O)OC)[C@H]2C1=O	HIV Env fusion 69
c1ccc(-c2sc3ccccc3c2-c2ccc(OCCN3CCCC3)cc2)cc1	none (no result: PGC1a acetyl inh)
COC(=O)c1cccc(-c2noc(-c3ccccc3F)n2)c1	EWS-Fli block 90
CCCCCCCCCCCCCCCC[n+]1ccc(C(N)=O)cc1	PAX8 reporter 111, HIV Env fusion inconclusive (no result: CFTR F508del cor, EWS-Fli block)
CN1[C@@H]2c3ccc(C4=CCCC4)c(=O)n3C[C@@H]2[C@@H](CO)[C@@H]1C(=O)NCc1ccccc1F	none (no result: FN deposition inh, CFTR F508del cor, PAX8 reporter, PGC1a acetyl inh, HIV Env fusion)
COc1ccc(S(=O)(=O)Nc2ccc3c(c2)CC(=O)N([C@H](C)CO)C[C@H](C)[C@H](CN(C)Cc2ccc(-c4ccccc4)cc2)O3)cc1	none (no result: FN deposition inh)
CCC(C)NC(=O)C1CCCN(C(=O)Nc2ccc(F)cc2)C1 (stereo not drawn)	HIV Env fusion 57 (no result: CFTR F508del cor, EWS-Fli block, PAX8 reporter)
O=C(CSc1nc(-c2ccco2)cc(C(F)(F)F)n1)Nc1ccc2c(c1)CCC2	none (no result: FN deposition inh, CFTR F508del cor, EWS-Fli block, PAX8 reporter, HIV Env fusion)
COCC(=O)Nc1ccc2c(c1)C(=O)N(C)C[C@@H](OC)[C@@H](C)CN(Cc1ccccc1OC)[C@H](C)CO2	none (no result: PAX8 reporter, HIV Env fusion)
CCOC(=O)c1[nH]c(C)c(C(=O)OCC(=O)NC(C)c2ccc(F)cc2)c1C (stereo not drawn)	EWS-Fli block 54 (no result: HIV Env fusion)
C[C@@H]1CN([C@@H](C)CO)C(=O)c2cc(NC(=O)c3ccccc3)ccc2O[C@@H](C)CCCCO[C@@H]1CN(C)Cc1ccc(C(F)(F)F)cc1	PAX8 reporter 77!
C[C@H]1CCCCO[C@@H](CN(C)C(=O)Nc2ccc3c(c2)OCO3)[C@@H](C)CN([C@@H](C)CO)C(=O)c2cc(NC(=O)NC3CCCCC3)ccc2O1	none (no result: FN deposition inh)
COc1ccc(NC(=O)Nc2ccc3c(c2)C(=O)N([C@H](C)CO)C[C@H](C)[C@H](CN(C)S(=O)(=O)c2ccc(F)cc2)O3)cc1	HIV Env fusion 69[16.7 µM] (no result: FN deposition inh)
C[C@@H]1CN([C@@H](C)CO)C(=O)Cc2cc(NS(=O)(=O)c3ccc(F)cc3)ccc2O[C@H]1CN(C)Cc1ccc(Oc2ccccc2)cc1	PAX8 reporter 86.1 (no result: FN deposition inh)
Fc1cc2[nH]c(=S)[nH]c2cc1Cl	HIV Env fusion 57 (no result: PGC1a acetyl inh)
Cc1cccc[n+]1CC(=O)/C=C1\N(C)c2ccccc2C1(C)C	EWS-Fli block 75, HIV Env fusion inconclusive (no result: FN deposition inh, CFTR F508del cor)
C[C@H](CO)N1C[C@H](C)[C@H](CN(C)C(=O)Nc2ccc(C(F)(F)F)cc2)Oc2c(NS(=O)(=O)c3ccc(F)cc3)cccc2C1=O	HIV Env fusion 57[16.7 µM] (no result: FN deposition inh, PAX8 reporter)
CCCC#Cc1cnc2c(c1)C(=O)N([C@@H](C)CO)C[C@H](C)[C@@H](CN(C)C(=O)NCCC)O2	none (no result: FN deposition inh, PAX8 reporter)
C[C@@H]1CCCCO[C@H](CN(C)C(=O)Nc2ccc(F)cc2)[C@H](C)CN([C@H](C)CO)C(=O)c2cc(NC(=O)Nc3ccc(F)cc3)ccc2O1	none
CC=Cc1ccc2n(c1=O)C[C@@H]1[C@@H](CO)[C@H](C(=O)N3CCOCC3)N(Cc3ccccc3OC)[C@H]21 (mixture of isomers)	none (no result: FN deposition inh, CFTR F508del cor, PAX8 reporter, PGC1a acetyl inh)
CC(C)NC(=O)N(C)C[C@@H]1Oc2ccc(N)cc2C(=O)N(C)C[C@H]1C	none (no result: CFTR F508del cor, EWS-Fli block, PAX8 reporter, PGC1a acetyl inh, HIV Env fusion)
C[C@H]1CN([C@@H](C)CO)C(=O)c2cc(Br)cnc2O[C@H]1CN(C)C(=O)C1CCOCC1	none (no result: FN deposition inh, PAX8 reporter)
CCOC(=O)c1cccc(NS(=O)(=O)c2c(C)[nH]c(=O)[nH]c2=O)c1	none (no result: FN deposition inh, CFTR F508del cor, EWS-Fli block, PAX8 reporter)
COc1ccc(NC(=O)N(C)C[C@@H]2Oc3c(NS(=O)(=O)c4ccc(F)cc4)cccc3C(=O)N([C@@H](C)CO)C[C@@H]2C)cc1	none (no result: FN deposition inh)
Cc1noc(C)c1S(=O)(=O)Nc1ccc2c(c1)C(=O)N([C@H](C)CO)C[C@@H](C)[C@@H](CN(C)Cc1ccc(C(F)(F)F)cc1)OCCCC[C@H](C)O2	PAX8 reporter 86 (no result: FN deposition inh, EWS-Fli block)
C[C@@H]1CN([C@H](C)CO)C(=O)c2cccc(N(C)C)c2O[C@H]1CN(C)C(=O)Nc1ccc(C(F)(F)F)cc1	none (no result: FN deposition inh)
COc1cccc([C@@H](NC(=O)C(F)(F)F)[C@@H]2CCCC=C2c2ccccc2)c1	none (no result: PGC1a acetyl inh)
O=c1oc2ccccc2c(Nc2ccccc2O)c1[N+](=O)[O-]	none (no result: FN deposition inh)
Nc1nc(Nc2cccc(Cl)c2)nc(NCc2ccco2)c1[N+](=O)[O-]	HIV Env fusion 76 (no result: PGC1a acetyl inh)
Cc1noc(C)c1S(=O)(=O)Nc1ccc2c(c1)C(=O)N([C@H](C)CO)C[C@@H](C)[C@H](CN(C)Cc1ccc(C(F)(F)F)cc1)OCCCC[C@H](C)O2	PAX8 reporter 72 (no result: EWS-Fli block)
C[C@H](CO)N1C[C@H](C)[C@H](CN(C)Cc2ccc(C(F)(F)F)cc2)OCCCC[C@H](C)Oc2ccc(NC(=O)CCCN(C)C)cc2C1=O	EWS-Fli block 68 (no result: FN deposition inh)
COc1cccc(C#Cc2ccc([C@@H]3[C@H](C#N)N(C(=O)c4ccccn4)[C@H]3CO)cc2)c1	PAX8 reporter 98 (no result: HIV Env fusion)
COc1ccc(S(=O)(=O)Nc2ccc3c(c2)CC(=O)N([C@@H](C)CO)C[C@@H](C)[C@H](CN(C)CC2CCCCC2)O3)cc1	none (no result: FN deposition inh, PAX8 reporter)
O=[N+]([O-])c1ccc(Nc2ccccc2)c2nonc12	none (no result: PGC1a acetyl inh)

Screens (PubChem)
